Consider seven molecules from ChEMBL document CHEMBL3046492, “Synthesis, insecticidal, and acaricidal activities of novel 2-aryl-pyrrole derivatives containing ester groups” (2008).

A word on the mortality: it is the percentage killed. Broadly, the LC50 is the concentration that kills 50% of the test population.

Holding throughout (type): functional
Test [1] deals with Culex pipiens pallens. Briefly: Insecticidal activity against fourth-instar larval stage of Culex pipiens pallens (mosquito) assessed as mortality at 0.10 mg/kg at 25 +/-1 degC after 2 days. The following applies: 48 h. Summed up: (§1)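 Test solutions were prepared by adding 1 mL of each concentrated dilution to 99 mL water. Bioassays were run at 25 ± 1 °C on laboratory-reared insects.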

Test [2] relates to Mythimna separata. Briefly: Insecticidal activity against fourth-instar larval stage of Mythimna separata (Oriental armyworm) in compound pretreated corn leaves assessed as mortality at 10 mg/kg at 25 +/-1 degC measured after 2 days.
Test [3] concerns Mythimna separata. Briefly: Insecticidal activity against fourth-instar larval stage of Mythimna separata (Oriental armyworm) in compound pretreated corn leaves assessed as mortality at 20 mg/kg at 25 +/-1 degC measured after 2 days.
In test [4] the test system is Plutella xylostella. Put plainly: Toxic ratio, ratio of Chlorfenapyr LC50 to compound LC50 for second-instar larval stage of Plutella xylostella (diamondback moth) by leaf disk assay.
Test [5] has as its system Tetranychus cinnabarinus. Briefly: Toxic ratio, ratio of Chlorfenapyr LC50 to compound LC50 for adult two spot Tetranychus cinnabarinus (carmine spider mite) measured after 24 hr by slide immersion method.
Test [6] has as its system Culex pipiens pallens. Put plainly: Insecticidal activity against fourth-instar larval stage of Culex pipiens pallens (mosquito) assessed as mortality at 0.25 mg/kg at 25 +/-1 degC after 2 days. Particulars: 48 h. Summed up: as §1
Test [7] deals with Mythimna separata. Put plainly: Insecticidal activity against fourth-instar larval stage of Mythimna separata (Oriental armyworm) in compound pretreated corn leaves assessed as mortality at 5 mg/kg at 25 +/-1 degC measured after 2 days.
Test [8] deals with Aphis fabae. Briefly: Insecticidal activity against apterous adult stage of Aphis fabae (black bean aphids) in soybean tender shoots assessed as mortality treated for 5 secs measured after 48 hr. The method, boiled down: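 This was a slightly modified FAO dip test. Soybean tender shoots carrying 40-60 healthy apterous adult aphids were dipped in diluted compound for 5 s. Excess fluid was removed, and shoots were kept in a conditioned room. Mortality was scored at 48 h, with testing at 25 ± 1 °C.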

For test [9], the system named is Tetranychus cinnabarinus. Put plainly: Acaricidal activity against adult Tetranychus cinnabarinus (carmine spider mite) in sieva bean plants assessed as mortality at 50 mg/kg treated for 3 secs measured after 2 days. The following applies: 48 h.
Test [10] deals with Aphis fabae. Put plainly: Toxic ratio, ratio of Chlorfenapyr LC50 to compound LC50 for apterous adult stage of Aphis fabae (black bean aphids) measured after 48 hr.
For test [11], the system named is Nephotettix cincticeps. Put plainly: Insecticidal activity against third instar larval stage of Nephotettix cincticeps (green rice leafhopper) in rice seedlings assessed as mortality treated for 15 secs before larval infestation measured after 48 hr by seedling-dipping method.
Test [12] relates to Plutella xylostella. Put plainly: Insecticidal activity against second-instar larval stage of Plutella xylostella (diamondback moth) in fresh cabbage leaves assessed as mortality treated for 15 secs before larval infestation by leaf disk assay. Particulars: foliar.
The test system of test [13] is Nephotettix cincticeps. Briefly: Toxic ratio, ratio of Chlorfenapyr LC50 to compound LC50 for third-instar larval stage of Nephotettix cincticeps (green rice leafhopper) measured after 48 hr by seedling-dipping method.
In test [14] the test system is Culex pipiens pallens. Briefly: Insecticidal activity against fourth-instar larval stage of Culex pipiens pallens (mosquito) assessed as mortality at 0.50 mg/kg at 25 +/-1 degC after 2 days. The following applies: 48 h. The method, boiled down:
as §1

The subject of test [15] is Tetranychus cinnabarinus. Briefly: Acaricidal activity against adult two spot Tetranychus cinnabarinus (carmine spider mite) assessed as mortality at 25 +/-2 degC treated for 10 secs measured after 24 hr by slide immersion method. Summed up: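 Thirty adult female mites were fixed dorsally on double-sided tape on a slide with a small brush. Slides were immersed and shaken for 10 s in diluted test solution, and excess liquid was removed. Slides were then held at 25 ± 2 °C in a Petri dish with moist filter paper. Dead mites were counted at 24 h. There were 3 replicates of 30 mites each, with chlorfenapyr as standard. LC50 was obtained by Finney probit analysis.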

Test [16] relates to Tetranychus cinnabarinus. Put plainly: Acaricidal activity against adult Tetranychus cinnabarinus (carmine spider mite) in sieva bean plants assessed as mortality at 200 mg/kg treated for 3 secs measured after 2 days. The following applies: 48 h.
Test [17] has as its system Tetranychus cinnabarinus. Briefly: Acaricidal activity against adult Tetranychus cinnabarinus (carmine spider mite) in sieva bean plants assessed as mortality at 100 mg/kg treated for 3 secs measured after 2 days. The following applies: 48 h.

In brackets after ≈: the same amount, converted by molar mass.

As for `CCOCn1c(-c2ccc(Cl)cc2)c(C#N)c(Br)c1C(F)(F)F` [CHLORFENAPYR], in the test with Culex pipiens pallens [1], the mortality at 0.1 mg/kg was 100%. Also, in the test with Mythimna separata [2], the mortality at 10 mg/kg stood at 100%. Further, the mortality at 20 mg/kg with Mythimna separata [3] turned out to be 100%. For the same molecule, the RatioLC50 with Plutella xylostella [4], in the test with Tetranychus cinnabarinus [5], in the test on Aphis fabae [10] and with Nephotettix cincticeps [13] was 1 in each case. For the same molecule, the mortality at 0.25 mg/kg in the test with Culex pipiens pallens [6] amounted to 100%. In the test on Mythimna separata [7], the mortality at 5 mg/kg came to 0%. Besides, the LC50 came out at 12.2 µg/mL (≈ 30 µM) in the test with Aphis fabae [8], 26.8 µg/mL (≈ 65.8 µM) with Nephotettix cincticeps [11], 1.82 µg/mL (≈ 4.46 µM) in the test with Plutella xylostella [12] and 1.14 µg/mL (≈ 2.8 µM) in the test on Tetranychus cinnabarinus [15]. Also, in the test with Tetranychus cinnabarinus [9], the mortality at 50 mg/kg was found to be 93%. Further, in the test on Culex pipiens pallens [14], the mortality at 0.5 mg/kg is 100%. The mortality at 200 mg/kg with Tetranychus cinnabarinus [16] was 100%. Besides, the mortality at 100 mg/kg in the test on Tetranychus cinnabarinus [17] worked out at 97%.
With `CC(Oc1ccc(C(C)(C)C)cc1)C(=O)OCn1c(-c2ccc(Cl)cc2)c(C#N)c(Br)c1C(F)(F)F` (centres undefined), in the test with Culex pipiens pallens [1], the mortality at 0.1 mg/kg is 100%. Further, the mortality at 10 mg/kg in the test on Mythimna separata [2] came out at 30%. In addition, in the test with Mythimna separata [3], the mortality at 20 mg/kg worked out at 80%. Also, in the test with Culex pipiens pallens [6], the mortality at 0.25 mg/kg is 100%. Besides, the mortality at 5 mg/kg in the test on Mythimna separata [7] was 0%. In addition, the mortality at 50 mg/kg in the test on Tetranychus cinnabarinus [9] turned out to be 94%. In the test with Culex pipiens pallens [14], the mortality at 0.5 mg/kg was found to be 100%. For the same molecule, the mortality at 200 mg/kg in the test on Tetranychus cinnabarinus [16] was 100%. Also, the mortality at 100 mg/kg in the test on Tetranychus cinnabarinus [17] turned out to be 96%.
As for `Cc1cccc(OC(C)C(=O)OCn2c(-c3ccc(Cl)cc3)c(C#N)c(Br)c2C(F)(F)F)c1` (centres undefined), the mortality at 0.1 mg/kg with Culex pipiens pallens [1] was determined as 100%. In addition, the mortality at 10 mg/kg with Mythimna separata [2] was 40%. Also, the mortality at 20 mg/kg with Mythimna separata [3] came to 100%. The mortality at 0.25 mg/kg in the test with Culex pipiens pallens [6] worked out at 100%. Also, the mortality at 5 mg/kg in the test on Mythimna separata [7] stood at 0%. In addition, in the test with Tetranychus cinnabarinus [9], the mortality at 50 mg/kg amounted to 96%. Moreover, the mortality at 0.5 mg/kg with Culex pipiens pallens [14] worked out at 100%. Moreover, the mortality at 200 mg/kg with Tetranychus cinnabarinus [16] came out at 100%. The mortality at 100 mg/kg in the test on Tetranychus cinnabarinus [17] stood at 98%.
Turning to `CCCC(=O)OCn1c(-c2ccc(Cl)cc2)c(C#N)c(Br)c1C(F)(F)F`, the mortality at 0.1 mg/kg in the test on Culex pipiens pallens [1] turned out to be 100%. In the test on Mythimna separata [2], the mortality at 10 mg/kg was found to be 100%. Moreover, the mortality at 20 mg/kg in the test on Mythimna separata [3] amounted to 100%. Also, the mortality at 0.25 mg/kg in the test with Culex pipiens pallens [6] was 100%. Also, the mortality at 5 mg/kg in the test on Mythimna separata [7] was 0%. In addition, the mortality at 50 mg/kg in the test with Tetranychus cinnabarinus [9] amounted to 100%. For the same molecule, the mortality at 0.5 mg/kg in the test on Culex pipiens pallens [14] is 100%. Besides, in the test on Tetranychus cinnabarinus [16], the mortality at 200 mg/kg was 100%. In the test on Tetranychus cinnabarinus [17], the mortality at 100 mg/kg is 100%.
On to `N#Cc1c(Br)c(C(F)(F)F)n(COC=O)c1-c1ccc(Cl)cc1`, for which the mortality at 0.1 mg/kg in the test with Culex pipiens pallens [1] was 50%. Moreover, in the test with Mythimna separata [2], the mortality at 10 mg/kg was 100%. In addition, the mortality at 20 mg/kg with Mythimna separata [3] came out at 100%. Further, the mortality at 0.25 mg/kg with Culex pipiens pallens [6] is 100%. Moreover, the mortality at 5 mg/kg with Mythimna separata [7] is 0%. The mortality at 50 mg/kg with Tetranychus cinnabarinus [9] was determined as 82%. Further, the mortality at 0.5 mg/kg with Culex pipiens pallens [14] turned out to be 100%. Besides, the mortality at 200 mg/kg with Tetranychus cinnabarinus [16] turned out to be 100%. Moreover, the mortality at 100 mg/kg in the test on Tetranychus cinnabarinus [17] was found to be 89%.
Regarding `CC(C)CC(=O)OCn1c(-c2ccc(Cl)cc2)c(C#N)c(Br)c1C(F)(F)F`, the mortality at 0.1 mg/kg with Culex pipiens pallens [1] is 100%. Moreover, the mortality at 10 mg/kg with Mythimna separata [2] was 100%. Besides, the mortality at 20 mg/kg in the test on Mythimna separata [3] stood at 100%. The RatioLC50 amounted to 0.97 in the test with Plutella xylostella [4], 2.65 with Tetranychus cinnabarinus [5], 0.69 in the test with Aphis fabae [10] and 0.79 in the test with Nephotettix cincticeps [13]. Further, in the test with Culex pipiens pallens [6], the mortality at 0.25 mg/kg came to 100%. Further, in the test on Mythimna separata [7], the mortality at 5 mg/kg stood at 0%. Besides, the median lethal concentration (LC50) in the test with Aphis fabae [8] worked out at 17.8 µg/mL (≈ 38.5 µM); with Nephotettix cincticeps [11], 34.1 µg/mL (≈ 73.6 µM); with Plutella xylostella [12] it was 1.88 µg/mL (≈ 4.05 µM); in the test with Tetranychus cinnabarinus [15] it was 0.43 µg/mL (≈ 0.927 µM). The mortality at 50 mg/kg with Tetranychus cinnabarinus [9] came to 100%. Further, in the test with Culex pipiens pallens [14], the mortality at 0.5 mg/kg was found to be 100%. Also, the mortality at 200 mg/kg in the test with Tetranychus cinnabarinus [16] is 100%. Moreover, the mortality at 100 mg/kg in the test on Tetranychus cinnabarinus [17] turned out to be 100%.
As to `N#Cc1c(Br)c(C(F)(F)F)n(COC(=O)c2ccc([N+](=O)[O-])cc2)c1-c1ccc(Cl)cc1`, the mortality at 0.1 mg/kg with Culex pipiens pallens [1] stood at 20%. Further, the mortality at 10 mg/kg in the test with Mythimna separata [2] was found to be 50%. In the test with Mythimna separata [3], the mortality at 20 mg/kg stood at 100%. For the same molecule, in the test with Culex pipiens pallens [6], the mortality at 0.25 mg/kg worked out at 60%. Also, the mortality at 5 mg/kg with Mythimna separata [7] is 0%. Moreover, the mortality at 50 mg/kg with Tetranychus cinnabarinus [9] worked out at 92%. In the test on Culex pipiens pallens [14], the mortality at 0.5 mg/kg amounted to 100%. Moreover, the mortality at 200 mg/kg in the test with Tetranychus cinnabarinus [16] was determined as 95%. The mortality at 100 mg/kg in the test on Tetranychus cinnabarinus [17] is 93%.
